Measured values reported in ChEMBL document CHEMBL1133633, “Anti-Helicobacter pylori agents. 4. 2-(Substituted guanidino)-4-phenylthiazoles and some structurally rigid derivatives” (2000).
≈ marks a conversion by molar mass, not a printed value.

How the values were obtained:
Helicobacter pylori [1] = experiment: Determined the lowest drug concentration that inhibited macroscopic colonial growth against Helicobacter pylori.; assay type: functional
Outline: (§1)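 Agar dilution. Strains were precultured 3 days at 37 °C on Brucella agar with 3% horse serum and 2% starch, then suspended in buffered saline to McFarland No. 1. A 10²-fold dilution was spotted by multipoint replicator onto Brucella agar with 7% lysed horse blood carrying serial 2-fold drug dilutions. Plates were incubated 3 days at 37 °C under 10% CO₂. MIC is the lowest concentration preventing macroscopic colonial growth. Mean and range come from 10 strains: 8001, 8003, 8004, 8007, 8008, 8009, 8011, 9005, FP1530 and FP1532.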

Helicobacter pylori [2] = experiment: The lowest drug concentration that inhibited macroscopic colonial growth against Helicobacter pylori.; assay type: functional; outline: as §1
Helicobacter pylori [3] = experiment: The lowest drug concentration that inhibited macroscopic colonial growth against Helicobacter pylori;value ranges from 6.25-50; assay type: functional; outline: as §1
Helicobacter pylori [4] = experiment: The lowest drug concentration that inhibited macroscopic colonial growth against Helicobacter pylori; Value ranges from 12.5-100; assay type: functional; outline: as §1
Clostridioides difficile [5] = experiment: Antimicrobial activity was measured against Clostridium difficile organism; range is between (0.1-0.78); assay type: functional
Campylobacter jejuni [6] = experiment: Antimicrobial activity was measured against Campylobacter jejuni organism; range is between ( 0.39-6.25).; assay type: functional
Clostridium perfringens [7] = experiment: Antimicrobial activity was measured against Clostridium perfringens organism; range is between (0.025-0.05); assay type: functional
Neisseria gonorrhoeae [8] = experiment: Antimicrobial activity was measured against Neisseria gonorrhoeae organism; range is between (0.39-100).; assay type: functional
Bacteroides fragilis [9] = experiment: Antimicrobial activity was measured against B. fragilis; range is between (0.2-12.5).; assay type: functional
Neisseria meningitidis [10] = experiment: Antimicrobial activity was measured against Neisseria meningitidis organism; range is between (0.05-0.1).; assay type: functional
Helicobacter pylori [11] = experiment: The lowest drug concentration that inhibited macroscopic colonial growth against Helicobacter pylori; value range is between 0.0063-0.1; assay type: functional; outline: as §1
Helicobacter pylori [12] = experiment: The lowest drug concentration that inhibited macroscopic colonial growth against Helicobacter pylori; Value ranges from 3.13-12.5; assay type: functional; outline: as §1
Helicobacter pylori [13] = experiment: The lowest drug concentration that inhibited macroscopic colonial growth against Helicobacter pylori; Value ranges from 6.25-50; assay type: functional; outline: as §1
Bacteroides fragilis [14] = experiment: Antimicrobial activity was measured against Bacteroides fragilis organism.; assay type: functional
Clostridium perfringens [15] = experiment: Antimicrobial activity was measured against Clostridium perfringens organism.; assay type: functional
Rattus norvegicus [16] = experiment: Inhibition of histamine stimulated gastric acid secretion in lumen perfused stomach of anesthetized rats (1 mg/kg iv); assay type: functional
Outline: (§2)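 Male Sprague-Dawley rats (~250 g), fasted 24 h, anesthetized with urethane 1.25 g/kg ip. The opened stomach was lumen-perfused with saline, and the perfusate was titrated with 25 mM NaOH by autotitrator. Inhibition of histamine-stimulated acid output was measured after 1 mg/kg iv dosing; n = 2.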

Clostridioides difficile [17] = experiment: Antimicrobial activity was measured against Clostridium difficile organism.; assay type: functional
Helicobacter pylori [18] = experiment: The lowest drug concentration that inhibited macroscopic colonial growth against Helicobacter pylori; value ranges from 0.0030-0.05; assay type: functional; outline: as §1
Neisseria gonorrhoeae [19] = experiment: Antimicrobial activity was measured against Neisseria gonorrhoeae organism; assay type: functional
Neisseria meningitidis [20] = experiment: Antimicrobial activity was measured against Neisseria meningitidis organism.; assay type: functional
Cavia porcellus [21] = species on record: Cavia porcellus; experiment: Inhibition of histamine stimulated chronotropic response in isolated guinea pig right atrium (1*10e-6 g/mL); assay type: functional, Cardiac atrium
Outline: (§3)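 Guinea pig right atrial strip, under 0.3-0.6 g initial tension in Tyrode solution at 30 °C, gassed with 95% O₂-5% CO₂; beating rate recorded by transducer. Histamine hydrochloride (1 × 10^-6 g/mL) raised rate. Test compound (1 × 10^-6 g/mL) was added 30 min after histamine washout. Percent inhibition compares histamine-induced rate increases before and 30 min after dosing.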

Campylobacter jejuni [22] = experiment: Antimicrobial activity was measured against Campylobacter jejuni organism. range is between is(12.5-50).; assay type: functional
Helicobacter pylori [23] = experiment: The lowest drug concentration that inhibited macroscopic colonial growth against Helicobacter pylori; value ranges from 1.56-3.13; assay type: functional; outline: as §1
Helicobacter pylori [24] = experiment: microbe, parasite or virus in culture
Helicobacter pylori [25] = experiment: The lowest drug concentration that inhibited macroscopic colonial growth against Helicobacter pylori; value ranges from 0.2-0.78; assay type: functional; outline: as §1
Campylobacter jejuni [26] = experiment: Antimicrobial activity was measured against Campylobacter jejuni organism.; assay type: functional
Bacteroides fragilis [27] = experiment: Antimicrobial activity was measured against Bacteroides fragilis; assay type: functional, organism-based
Helicobacter pylori [28] = experiment: Antimicrobial activity was measured against Helicobacter pylori organism.; assay type: functional, organism-based; outline: as §1
Helicobacter pylori [29] = experiment: The lowest drug concentration that inhibited macroscopic colonial growth against Helicobacter pylori; Value ranges from 25-100; assay type: functional; outline: as §1
Helicobacter pylori [30] = experiment: The lowest drug concentration that inhibited macroscopic colonial growth against Helicobacter pylori; value ranges from 0.39-0.78; assay type: functional; outline: as §1
Cavia porcellus [31] = species on record: Cavia porcellus; experiment: Inhibition of histamine stimulated chronotropic response in isolated guinea pig right atrium (1x 10e-6 g/mL); assay type: functional, Cardiac atrium; outline: as §3
Rattus norvegicus [32] = experiment: Inhibition of histamine stimulated gastric acid secretion in lumen perfused stomach of anesthetized rat (1 mg/kg iv); assay type: functional; outline: as §2
Clostridium perfringens [33] = experiment: Antimicrobial activity was measured against Clostridium perfringens organism; Value ranges from 0.78-3.13; assay type: functional
Helicobacter pylori [34] = experiment: The lowest drug concentration that inhibited macroscopic colonial growth against Helicobacter pylori; Value ranges from 1.56-25; assay type: functional; outline: as §1
Campylobacter jejuni [35] = experiment: Antimicrobial activity was measured against Campylobacter jejuni organism; Value ranges from 0.78-100; assay type: functional
Clostridioides difficile [36] = experiment: Antimicrobial activity was measured against Clostridium difficile organism; Value ranges from 0.1-0.39; assay type: functional
Bacteroides fragilis [37] = experiment: Antimicrobial activity was measured against B. fragilis range; Value ranges from 0.39-0.78; assay type: functional

`CC[C@H]1OC(=O)[C@H](C)[C@@H](O[C@H]2C[C@@](C)(OC)[C@@H](O)[C@H](C)O2)[C@H](C)[C@@H](O[C@@H]2O[C@H](C)C[C@H](N(C)C)[C@H]2O)[C@](C)(OC)C[C@@H](C)C(=O)[C@H](C)[C@@H](O)[C@]1(C)O` [CLARITHROMYCIN] was tested, and the MIC (Helicobacter pylori [1]) was 0.057 µg/mL (≈ 0.0762 µM).

Compound `CC/N=C(\N)Nc1nc(-c2cccc(CNC(C)=O)c2)cs1` has an MIC (Helicobacter pylori [2]) of 3.6 µg/mL (≈ 11.3 µM).

Compound `CC(=O)NCc1cccc(-c2csc(NC(=N)NCCc3c[nH]cn3)n2)c1` has an MIC (Helicobacter pylori [3]) of 27 µg/mL (≈ 70.4 µM).

`CC(=O)NCc1ccc2c(c1)-c1nc(N=C(N)N)sc1CCO2` was tested, and the MIC (Helicobacter pylori [4]) was 50 µg/mL (≈ 151 µM).

For `CC1(C)S[C@@H]2[C@H](NC(=O)[C@H](N)c3ccc(O)cc3)C(=O)N2[C@H]1C(=O)O` [AMOXICILLIN], the MIC (Clostridioides difficile [5]) was 0.28 µg/mL (≈ 0.766 µM), the MIC (Campylobacter jejuni [6]) was 2.2 µg/mL (≈ 6.02 µM) and the MIC (Clostridium perfringens [7]) was 0.027 µg/mL (≈ 0.0739 µM). The MIC (Neisseria gonorrhoeae [8]) was 7.7 µg/mL (≈ 21.1 µM), the MIC (Bacteroides fragilis [9]) was 2.1 µg/mL (≈ 5.75 µM) and the MIC (Neisseria meningitidis [10]) was 0.056 µg/mL (≈ 0.153 µM). It also gave an MIC (Helicobacter pylori [11]) of 0.021 µg/mL (≈ 0.0575 µM).

Work on `CCCC/N=C(\N)Nc1nc2c(s1)CCOc1ccc(CNC(C)=O)cc1-2` yielded an MIC (Helicobacter pylori [12]) of 7.7 µg/mL (≈ 19.9 µM).

`CCCC/N=C(\N)Nc1nc2c(s1)CSc1ccc(CNC(C)=O)cc1-2` was tested, and the MIC (Helicobacter pylori [13]) was 22 µg/mL (≈ 56.5 µM).

`COc1ccccc1CC/N=C(\N)Nc1nc(-c2cccc(CNC(C)=O)c2)cs1` was tested, and the MIC (Bacteroides fragilis [14]) was > 100 µg/mL, the MIC (Clostridium perfringens [15]) was > 100 µg/mL and the Inhibition (Rattus norvegicus [16]) was 58%. For the same compound, the MIC (Clostridioides difficile [17]) was > 100 µg/mL, the MIC (Helicobacter pylori [18]) was 0.017 µg/mL (≈ 0.0401 µM) and the MIC (Neisseria gonorrhoeae [19]) was > 100 µg/mL. For the same compound, the MIC (Neisseria meningitidis [20]) was > 100 µg/mL, the Inhibition (Cavia porcellus [21]) was 72% and the MIC (Campylobacter jejuni [22]) was 20.5 µg/mL (≈ 48.4 µM).

`CC(=O)NCc1cccc(-c2csc(NC(=N)NCCC(c3ccccc3)c3ccccc3)n2)c1` showed an MIC (Helicobacter pylori [23]) of 2.5 µg/mL (≈ 5.17 µM).

`CC(=O)NCc1cccc(-c2csc(N=C(N)N)n2)c1` showed an MIC (Helicobacter pylori [2]) of 16.5 µg/mL (≈ 57 µM).

`CN/C(=N\CCSCc1nc[nH]c1C)NC#N` [CIMETIDINE] gave an Inhibition (Rattus norvegicus [16]) of 53%, an MIC (Helicobacter pylori [24]) of 1130 µg/mL (≈ 4480 µM) and an Inhibition (Cavia porcellus [21]) of 43%.

For `CC(=O)NCc1cccc(-c2csc(NC(=N)Nc3ccccc3)n2)c1`, the MIC (Helicobacter pylori [25]) was 0.52 µg/mL (≈ 1.42 µM), the Inhibition (Rattus norvegicus [16]) was 24% and the Inhibition (Cavia porcellus [21]) was 23%.

In the case of “(2,5-Dihydroxy-4,7-dioxo-[1,3,2]dioxabismepan-5-yl)-acetic acid”, the MIC (Clostridium perfringens [15]) is reported as > 100 µg/mL, the MIC (Clostridioides difficile [17]) is reported as 50 µg/mL and the MIC (Campylobacter jejuni [26]) is reported as 7.4 µg/mL. It also gave an MIC (Bacteroides fragilis [27]) of 50 µg/mL, an MIC (Helicobacter pylori [28]) of 8.7 µg/mL and an MIC (Neisseria gonorrhoeae [19]) of 4.7 µg/mL. The MIC (Helicobacter pylori [1]) was 18 µg/mL and the MIC (Neisseria meningitidis [20]) was 12.5 µg/mL.

`CC(=O)NCc1ccc2c(c1)-c1nc(N=C(N)N)sc1CO2` showed an MIC (Helicobacter pylori [29]) of 62 µg/mL (≈ 195 µM).

Work on `CC(=O)NCc1cccc(-c2csc(NC(=N)NCCc3ccccn3)n2)c1` yielded an Inhibition (Rattus norvegicus [16]) of 14%, an Inhibition (Cavia porcellus [21]) of 39% and an MIC (Helicobacter pylori [30]) of 0.49 µg/mL (≈ 1.24 µM).

For `COc1ccccc1CC/N=C(\N)Nc1nc2c(s1)CCOc1ccc(CNC(C)=O)cc1-2`, the MIC (Helicobacter pylori [13]) was 18.9 µg/mL (≈ 40.6 µM).

With `CC(=O)NCc1cccc2c1OCCc1sc(N=C(N)N)nc1-2` the MIC (Helicobacter pylori [2]) was > 100 µg/mL.

`CC(=O)NCc1cccc(-c2csc(NC(=N)NCCCc3ccccc3)n2)c1` showed an MIC (Helicobacter pylori [25]) of 0.39 µg/mL (≈ 0.957 µM), an Inhibition (Cavia porcellus [31]) of 35% and an Inhibition (Rattus norvegicus [32]) of 57%.

For `Cc1ncc([N+](=O)[O-])n1CCO` [METRONIDAZOLE], the MIC (Clostridium perfringens [33]) was 1.75 µg/mL (≈ 10.2 µM), the MIC (Helicobacter pylori [34]) was 5.4 µg/mL (≈ 31.6 µM) and the MIC (Campylobacter jejuni [35]) was 30 µg/mL (≈ 175 µM). For the same compound, the MIC (Neisseria gonorrhoeae [19]) was > 100 µg/mL, the MIC (Clostridioides difficile [36]) was 0.2 µg/mL (≈ 1.17 µM) and the MIC (Bacteroides fragilis [37]) was 0.59 µg/mL (≈ 3.45 µM). The MIC (Neisseria meningitidis [20]) was > 100 µg/mL.
